This note sets out measurements from ChEMBL document CHEMBL1153921, “Design, synthesis, and biological evaluation of novel 1-(1H-1,2,4-triazole-1-yl)-2-(2,4-difluorophenyl)-3-substituted benzylamino-2-propanols” (2009).

Each structure is given as a SMILES string. In brackets after ≈: the same amount, converted by molar mass. Where only a bound is given, the exact number is not on record here.

Common to all, as to assay type: functional
For assay [1], the system named is Candida albicans. Nature of the assay: Antimicrobial activity against Candida albicans by micro-broth dilution method. Put shortly:
(§1)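 ATCC standard strains. Broth microdilution in 96-well plates following NCCLS M27-A2 (reference broth dilution method for yeasts). Endpoint is MIC80, the lowest concentration giving 80% growth inhibition. Marketed reference antifungals ran alongside as positive controls.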
In general terms: Dilution methods test growth across graded concentrations, often in twofold steps.

Assay [2] concerns Pichia kudriavzevii. Nature of the assay: Antimicrobial activity against Candida krusei by micro-broth dilution method. The method in brief:
(§2)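 Clinical isolates. Tested by broth microdilution in 96-well plates following NCCLS M27-A2. MIC80, the minimum concentration inhibiting growth by 80%, was recorded. Marketed reference antifungals were included as positive controls.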

The subject of assay [3] is Aspergillus fumigatus. Nature of the assay: Antimicrobial activity against Aspergillus fumigatus by micro-broth dilution method. Put shortly:
as §2

Assay [4] deals with Cryptococcus neoformans. The experiment in a line: Antimicrobial activity against Cryptococcus neoformans by micro-broth dilution method. Put shortly: as §1
In assay [5] the test system is Trichophyton rubrum. The experiment in a line: Antimicrobial activity against Trichophyton rubrum by micro-broth dilution method. Put shortly:
as §2

Assay [6] has as its system Candida tropicalis. Nature of the assay: Antimicrobial activity against Candida tropicalis by micro-broth dilution method. The method in brief:
as §2

Assay [7] has as its system Nannizzia gypsea. Nature of the assay: Antimicrobial activity against Microsporum gypseum by micro-broth dilution method. Put shortly:
as §2

The test system of assay [8] is Candida parapsilosis. Nature of the assay: Antimicrobial activity against Candida parapsilosis by micro-broth dilution method. Conditions: Lodderomyces parapsilosis. Put shortly:
as §2

`CCCN(Cc1ccc([N+](=O)[O-])cc1)CC(O)(Cn1cncn1)c1ccc(F)cc1F` (stereo unspecified): the MIC80 is 0.0156 µg/mL (≈ 0.0362 µM) in assay [1]; 0.0625 µg/mL (≈ 0.145 µM) in assay [2]; 64 µg/mL (≈ 148 µM) in assay [3]; 0.25 µg/mL (≈ 0.579 µM) in assay [4]; 0.25 µg/mL (≈ 0.579 µM) in assay [5]; 0.25 µg/mL (≈ 0.579 µM) in assay [6]. The MIC80 was found to be 0.0156 µg/mL (≈ 0.0362 µM) in assay [7] and 0.0625 µg/mL (≈ 0.145 µM) in assay [8].

Turning to `CCCN(Cc1ccccc1C)CC(O)(Cn1cncn1)c1ccc(F)cc1F` (stereo unspecified), the MIC80 is 0.0625 µg/mL (≈ 0.156 µM) in assay [1]; 0.0625 µg/mL (≈ 0.156 µM) in assay [2]; over 64 µg/mL in assay [3]; 0.25 µg/mL (≈ 0.624 µM) in assay [4]; 4 µg/mL (≈ 9.99 µM) in assay [5]; 0.0625 µg/mL (≈ 0.156 µM) in assay [6]. The MIC80 in assay [7] stood at 0.0039 µg/mL (≈ 0.00974 µM); in assay [8], 0.0625 µg/mL (≈ 0.156 µM).

As for `CCCN(Cc1ccccc1Cl)CC(O)(Cn1cncn1)c1ccc(F)cc1F` (stereo unspecified), the MIC80 in assay [1] was 0.25 µg/mL (≈ 0.594 µM); in assay [2], 0.25 µg/mL (≈ 0.594 µM); in assay [3], over 64 µg/mL; in assay [4] it was 0.0625 µg/mL (≈ 0.148 µM); in assay [5], 4 µg/mL (≈ 9.5 µM); in assay [6] it was 0.25 µg/mL (≈ 0.594 µM). Also, the values for the MIC80 in assay [7] and in assay [8] were 0.0156 µg/mL (≈ 0.0371 µM) and 0.25 µg/mL (≈ 0.594 µM), respectively.

On to `CC(C)N(Cc1cccc(F)c1)CC(O)(Cn1cncn1)c1ccc(F)cc1F` (stereo unspecified), for which the MIC80 was found to be 0.0625 µg/mL (≈ 0.155 µM) in assay [1]; 0.0625 µg/mL (≈ 0.155 µM) in assay [2]; 64 µg/mL (≈ 158 µM) in assay [3]; 0.0625 µg/mL (≈ 0.155 µM) in assay [4]; 0.25 µg/mL (≈ 0.618 µM) in assay [5]; 0.0625 µg/mL (≈ 0.155 µM) in assay [6]. In addition, the MIC80 in assay [7] and in assay [8] was 0.0625 µg/mL (≈ 0.155 µM) throughout.

For the compound `CC(C)N(Cc1ccccc1Br)CC(O)(Cn1cncn1)c1ccc(F)cc1F` (stereo unspecified), the MIC80 in assay [1] is 0.25 µg/mL (≈ 0.537 µM); in assay [2], 0.25 µg/mL (≈ 0.537 µM); in assay [3], over 64 µg/mL; in assay [4] it was 0.25 µg/mL (≈ 0.537 µM); in assay [5] it was 0.0625 µg/mL (≈ 0.134 µM); in assay [6] it was 0.0625 µg/mL (≈ 0.134 µM). Further, the MIC80 in assay [7] was 0.0156 µg/mL (≈ 0.0335 µM); in assay [8] it was 0.0625 µg/mL (≈ 0.134 µM).

For the compound `CCCN(Cc1cccc(F)c1)CC(O)(Cn1cncn1)c1ccc(F)cc1F` (stereo unspecified), the MIC80 is 0.0156 µg/mL (≈ 0.0386 µM) in assay [1]; 0.0625 µg/mL (≈ 0.155 µM) in assay [2]; over 64 µg/mL in assay [3]; 0.0625 µg/mL (≈ 0.155 µM) in assay [4]; 1 µg/mL (≈ 2.47 µM) in assay [5]; 0.25 µg/mL (≈ 0.618 µM) in assay [6]. Also, the MIC80 in assay [7] and in assay [8] was 0.0625 µg/mL (≈ 0.155 µM) throughout.

In the case of `CCCN(Cc1ccc(Cl)cc1Cl)CC(O)(Cn1cncn1)c1ccc(F)cc1F` (stereo unspecified), the MIC80 was 0.25 µg/mL (≈ 0.549 µM) in assay [1]; 1 µg/mL (≈ 2.2 µM) in assay [2]; over 64 µg/mL in assay [3]; 1 µg/mL (≈ 2.2 µM) in assay [4]; 1 µg/mL (≈ 2.2 µM) in assay [5]; 4 µg/mL (≈ 8.78 µM) in assay [6]. The MIC80 was 0.0156 µg/mL (≈ 0.0343 µM) in assay [7] and 1 µg/mL (≈ 2.2 µM) in assay [8].

For the compound `CC(C)N(Cc1ccccc1)CC(O)(Cn1cncn1)c1ccc(F)cc1F` (stereo unspecified), the MIC80 in assay [1] came out at 0.0156 µg/mL (≈ 0.0404 µM); in assay [2], 0.25 µg/mL (≈ 0.647 µM); in assay [3], 64 µg/mL (≈ 166 µM); in assay [4], 0.25 µg/mL (≈ 0.647 µM); in assay [5], 0.0625 µg/mL (≈ 0.162 µM); in assay [6] it was 0.25 µg/mL (≈ 0.647 µM). Also, the figures for the MIC80 in assay [7] and in assay [8] were 0.0156 µg/mL (≈ 0.0404 µM) and 0.0625 µg/mL (≈ 0.162 µM), respectively.

For `CCCN(Cc1ccc(Cl)cc1)CC(O)(Cn1cncn1)c1ccc(F)cc1F` (stereo unspecified), the MIC80 worked out at 0.0625 µg/mL (≈ 0.148 µM) in assay [1]; 0.0625 µg/mL (≈ 0.148 µM) in assay [2]; 64 µg/mL (≈ 152 µM) in assay [3]; 0.0625 µg/mL (≈ 0.148 µM) in assay [4]; 1 µg/mL (≈ 2.38 µM) in assay [5]; 0.25 µg/mL (≈ 0.594 µM) in assay [6]. Further, the MIC80 in assay [7] amounted to 0.0625 µg/mL (≈ 0.148 µM); in assay [8], 0.25 µg/mL (≈ 0.594 µM).

Turning to `CC(C)N(Cc1ccc(F)cc1)CC(O)(Cn1cncn1)c1ccc(F)cc1F` (stereo unspecified), the MIC80 in assay [1] is 0.0625 µg/mL (≈ 0.155 µM); in assay [2], 0.0625 µg/mL (≈ 0.155 µM); in assay [3] it was over 64 µg/mL; in assay [4], 0.0625 µg/mL (≈ 0.155 µM); in assay [5], 0.25 µg/mL (≈ 0.618 µM); in assay [6] it was 0.25 µg/mL (≈ 0.618 µM). The MIC80 in assay [7] and in assay [8] was 0.0625 µg/mL (≈ 0.155 µM) throughout.

For `CC(C)N(Cc1ccccc1Cl)CC(O)(Cn1cncn1)c1ccc(F)cc1F` (stereo unspecified), the MIC80 in assay [1] is 0.0625 µg/mL (≈ 0.148 µM); in assay [2], 0.0625 µg/mL (≈ 0.148 µM); in assay [3] it was over 64 µg/mL; in assay [4], 0.25 µg/mL (≈ 0.594 µM); in assay [5], 0.25 µg/mL (≈ 0.594 µM); in assay [6] it was 0.25 µg/mL (≈ 0.594 µM). Further, the MIC80 is 0.0625 µg/mL (≈ 0.148 µM) in assay [7] and 0.25 µg/mL (≈ 0.594 µM) in assay [8].

As to `Cc1ccc(CN(CC(O)(Cn2cncn2)c2ccc(F)cc2F)C(C)C)cc1` (stereo unspecified), the MIC80 in assay [1] was found to be 1 µg/mL (≈ 2.5 µM); in assay [2], 0.25 µg/mL (≈ 0.624 µM); in assay [3] it was 64 µg/mL (≈ 160 µM); in assay [4], 0.25 µg/mL (≈ 0.624 µM); in assay [5], 0.0625 µg/mL (≈ 0.156 µM); in assay [6] it was 1 µg/mL (≈ 2.5 µM). The results for the MIC80 in assay [7] and in assay [8] were 0.0625 µg/mL (≈ 0.156 µM) and 0.25 µg/mL (≈ 0.624 µM), respectively.

The MIC80 is an inhibitory concentration at the 80% level, which refers to growth in some studies and to a panel of isolates in others. Low readings indicate higher susceptibility, high ones lower susceptibility.
